An excerpt weighted towards active compounds, which were near 2% of everything screened.
Myeloid diff MLP: induction of myeloid progenitor differentiation, primary screen, cell-based, flow cytometry, MLPCN library; ER-HoxA9 myeloid progenitors, lysozyme-GFP differentiation; calls only at 10 µM; actives 1% (n = 360,000); AID 624256, 2012;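 active = normalized GFP-positive differentiation at or above the plate's own cutoff, the solvent-only control mean plus 3 SD; inconclusive = no clear call, values can overlap the other calls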;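 note: cells exposed to compound for four days before flow analysis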
T cell modulator: modulators of CD8 T cell-vesicle binding, primary screen, mouse 2C CD8+ T cells, flow cytometry; 2C CD8+ T cell-vesicle binding; active compounds read low; response (vesicle binding), % at 7 µM; actives 0.068% (n = 330,000); AID 2052, 2009;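 active = response, share of CD8 T cells binding vesicles, and their 90th percentile fluorescence all below set limits, cut at about 80% in these data, passing the limit was not always enough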;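 note: values below 100% mean blocked vesicle binding to the CD8+ T cells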
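material = purified 2C TCR transgenic mouse naive CD8+ T cells | controls = Unloaded micro-vesicles (low), QL9 vesicles with 0.7% DMSO (high) | detection = cytometric PE anti-B7-1 and Alexa647 anti-CD8 signals after 1% paraformaldehyde fixation | incubation = binding step 1.5 h, 37 °C, antibody labelling 20 min, ice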
NR2E3 ag-1: NR2E3 agonists in two-hybrid cells, primary screen, cell-based, luminescence, CHO-S, Gal4-NCOR/VP16-NR2E3; Photoreceptor-specific nuclear receptor (Homo sapiens), Q9Y5X4; luciferase; inhibition of corepressor binding, % at 3.98 µM; actives 0.35% (n = 360,000); AID 602229, 2012;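 active = inhibition above the mean of all tested compounds plus 3 SD, cut at about 70% in these data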;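 note: 0% = DMSO with NR2E3 transfected cells and 100% = cells lacking NR2E3 construct; higher means lower luciferase signal from less NR2E3 corepressor binding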
Target sequence (Q9Y5X4 whole entry, looked up, the tested form may be a part): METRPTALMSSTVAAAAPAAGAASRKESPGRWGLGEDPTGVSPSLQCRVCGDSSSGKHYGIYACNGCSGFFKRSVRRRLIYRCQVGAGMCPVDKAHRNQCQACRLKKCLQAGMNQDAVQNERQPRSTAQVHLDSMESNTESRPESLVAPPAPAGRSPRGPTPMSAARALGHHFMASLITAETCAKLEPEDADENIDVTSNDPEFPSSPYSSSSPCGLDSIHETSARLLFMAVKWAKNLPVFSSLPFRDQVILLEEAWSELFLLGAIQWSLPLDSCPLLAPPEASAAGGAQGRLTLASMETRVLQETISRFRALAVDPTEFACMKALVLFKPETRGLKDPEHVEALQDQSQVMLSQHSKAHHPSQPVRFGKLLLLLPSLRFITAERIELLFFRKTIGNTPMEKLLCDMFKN
GAA850 FXN act: FXN promoter activators, primary screen, cell-based, luciferase luminescence, HEK293 lucGAA850 | HEK293 lucGAA850 FXN promoter luciferase reporter, 24 h; percent of 10 µM SAHA response | activation, % at 6 µM | actives 0.56% (n = 360,000) | AID 540364, 2011;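 active = activation above the average of all compounds screened plus 3 SD, cutoff fixed separately per campaign, cut at about 7.5% in these data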;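 note: 0% = DMSO wells and 100% = 10 µM SAHA wells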
NR2E3 ag-2: inhibitors of NR2E3-RetCOR corepressor binding, primary screen, NR2E3 agonist project, biochemical, TR-FRET, GST-NR2E3, biotin-RetCOR | 1536-well | inhibition of corepressor binding, % at 4.78 µM | actives 0.12% (n = 320,000);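 active = percent inhibition above the cutoff of mean plus 3 SD of all tested compounds, set per screening campaign, cut at about 20% in these data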;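 note: 0% = DMSO wells and 100% = biotin wells as full block of FRET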
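Material: NR2E3–RetCOR corepressor complex | Quantity: 1.35 nM GST-tagged NR2E3 final | Schedule: 5 h at 4 °C | Replication: Singlicate compound wells | Reagent: RetCOR corepressor, biotinylated, 7 nM | Controls: Biotin wells as high control, 0.6% DMSO wells as low control | Signal: TR-FRET, Eu(K)-anti-GST donor, streptavidin-D2 acceptor, ex 340, em 617/671 nm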
GAA30 FXN cntr: GAA30 FXN promoter activators, confirmation, counter-screen for GAA850 frataxin promoter activator project, cell-based, luminescence, HEK293, lucGAA30, triplicate; activation, % at 6 µM; actives 66% (n = 1,900); AID 588350, 2011; shares compounds with GAA850 FXN act; HEK293 lucGAA30 FXN promoter luciferase, 24 h; DMSO = 0%, 5 µM ipriflavone = 100%;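 active = mean activation above the mean of solvent-only control wells plus 3 SD, cut at about 22% in these data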;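 note: counterscreen of GAA850 promoter hits where activity marks nonselective or luminescence artifacts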
FXN GAA850 conf: FXN GAA850 promoter activators in reporter cells, confirmation, cell-based, luminescence, HEK293 lucGAA850, triplicate; HEK293 lucGAA850 FXN promoter luciferase reporter, 24 h; 100% = activation by SAHA; shares compounds with GAA850 FXN act; activation, % at 6 µM; actives 86% (n = 1,900);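 active = mean activation above a set limit taken from the primary screen, cut at about 8% in these data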;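 note: 0% = DMSO wells and 100% = 10 µM SAHA wells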
Active calls of the source: *.

For O=S(=O)(CC(CN1CCCCC1)N1CCCCC1)c1ccccc1 (stereo not given) the results were Myeloid diff MLP inactive, T cell modulator 465, NR2E3 ag-1 -3, GAA850 FXN act 8.4*, NR2E3 ag-2 4, GAA30 FXN cntr 76* and FXN GAA850 conf 30*.
Screening O=C1NCCN/C1=C\C(=O)c1cccc(Br)c1 returned Myeloid diff MLP inactive, T cell modulator 410, NR2E3 ag-1 -24, GAA850 FXN act 4 and NR2E3 ag-2 -4.
COc1ccc(CN(C)C(=O)c2cccc(Oc3ccccc3)c2)c(OC)c1OC was read as Myeloid diff MLP inactive, T cell modulator 0, NR2E3 ag-1 31, GAA850 FXN act -1 and NR2E3 ag-2 3.
For COc1ccc(O)c(/C=N/NC(=S)NCCc2ccccc2)c1 the results were T cell modulator 184, NR2E3 ag-1 35, GAA850 FXN act 2 and NR2E3 ag-2 4.
`Cc1ccc(C(=O)Nc2ccccc2C(=O)NCc2ccco2)cc1` gave Myeloid diff MLP inactive, T cell modulator 345, NR2E3 ag-1 -37 and GAA850 FXN act 1.
Screening Cc1cc2ncc(-c3cccc(Cl)c3)cn2n1 returned Myeloid diff MLP inactive, T cell modulator 175, NR2E3 ag-1 -24, GAA850 FXN act 2 and NR2E3 ag-2 -2.
`CNc1snc(C)c1C(=O)OCC(=O)c1cc(F)ccc1OC` gave Myeloid diff MLP inactive, T cell modulator 244, NR2E3 ag-1 28, GAA850 FXN act 1 and NR2E3 ag-2 0.
For CCCCCCCCN1C(=O)[C@H](CC(=O)NCCc2ccccc2OC)C[C@@]2(C(=O)OC)CC(C)(C)CC=C12 the results were Myeloid diff MLP inactive.
For O=S(=O)(Nc1nc2ccccc2nc1N1CCN(c2ccccc2)CC1)c1ccc(F)cc1 the results were Myeloid diff MLP inactive, T cell modulator 148, NR2E3 ag-1 25, GAA850 FXN act 8.0*, NR2E3 ag-2 5, GAA30 FXN cntr 18 and FXN GAA850 conf 9.7*.
COc1ccc(CNS(=O)(=O)CCNC(=O)c2ccc(OC)cc2)cc1 was read as Myeloid diff MLP inactive, T cell modulator 281, NR2E3 ag-1 -2, GAA850 FXN act 1 and NR2E3 ag-2 -3.
Screening CC(=O)N/C(=C\c1ccccc1)C(=O)OCC(=O)NC(C)C12CC3CC(CC(C3)C1)C2 (stereo not given) returned Myeloid diff MLP inactive, T cell modulator 284, NR2E3 ag-1 -27, GAA850 FXN act 13*, NR2E3 ag-2 -3, GAA30 FXN cntr 30* and FXN GAA850 conf 13*.
CN=c1scc(-c2ccc(F)cc2)n1/N=C/c1ccc(O)c(O)c1 was read as Myeloid diff MLP inactive, NR2E3 ag-1 -54, GAA850 FXN act 9.3*, GAA30 FXN cntr 34* and FXN GAA850 conf 14*.
Screening COc1ccccc1-c1ccc2c(c1)C(C)(Cc1cccc(C#N)c1)C(=O)N2 (stereo not given) returned Myeloid diff MLP inactive, NR2E3 ag-1 23, GAA850 FXN act 11*, GAA30 FXN cntr 10 and FXN GAA850 conf 8.1*.
For CC(C)c1ccc(OCC(=O)N2CCCCCC2)c(Br)c1 the results were Myeloid diff MLP inactive, T cell modulator 266, NR2E3 ag-1 -102, GAA850 FXN act 7.8*, NR2E3 ag-2 1, GAA30 FXN cntr 86* and FXN GAA850 conf 29*.
For CCOC(=O)[C@]12CCCC=C1N(Cc1ccco1)C(=O)[C@H](CC(=O)N1CCCC1)C2 the results were Myeloid diff MLP inactive and NR2E3 ag-1 10.
Cc1[nH]c2ccccc2c1SCC(=O)N1CCCc2ccccc21 was read as Myeloid diff MLP inactive, T cell modulator 363, NR2E3 ag-1 -19, GAA850 FXN act 20*, NR2E3 ag-2 0, GAA30 FXN cntr 18 and FXN GAA850 conf 10*.
Cc1ccc(S(=O)(=O)Nc2c(O)c3ccccc3oc2=O)cc1 was read as Myeloid diff MLP inactive, T cell modulator 325, NR2E3 ag-1 -18, GAA850 FXN act -2 and NR2E3 ag-2 0.
`CCCCC1(CC(=O)OCC)C(=O)N(c2ccccc2)N(c2ccccc2)C1=O` gave Myeloid diff MLP inactive, T cell modulator 136, NR2E3 ag-1 26, GAA850 FXN act 9.1*, NR2E3 ag-2 -3, GAA30 FXN cntr 14 and FXN GAA850 conf 9.7*.
CC(NC(=O)COC(=O)[C@@H]1CCCN1S(=O)(=O)c1ccccc1F)C12CC3CC(CC(C3)C1)C2 (stereo not given in full) was read as Myeloid diff MLP inactive, T cell modulator 213, NR2E3 ag-1 1, GAA850 FXN act 8.8*, NR2E3 ag-2 2, GAA30 FXN cntr 28* and FXN GAA850 conf 15*.
`O=C(N/N=C/c1ccc(F)cc1)c1cc[n+]([O-])cc1` gave Myeloid diff MLP inactive, T cell modulator 368, NR2E3 ag-1 -11, GAA850 FXN act 0 and NR2E3 ag-2 0.
CCOc1ccc(NC2=CC(=O)C(=O)c3ccccc32)cc1 was read as Myeloid diff MLP inconclusive, NR2E3 ag-1 -42 and GAA850 FXN act 0.
`O=C1N/C(=C/c2ccc(N3CCOCC3)o2)C(=O)N1c1ccccc1` gave Myeloid diff MLP inconclusive, T cell modulator 185, NR2E3 ag-1 18, GAA850 FXN act 11*, NR2E3 ag-2 1, GAA30 FXN cntr 54* and FXN GAA850 conf 19*.
N#CCCN1CCN(C(=S)c2ccc(-c3cccc(Cl)c3)o2)CC1 was read as Myeloid diff MLP inactive, T cell modulator 201, NR2E3 ag-1 -66, GAA850 FXN act 8.6*, NR2E3 ag-2 1, GAA30 FXN cntr 74* and FXN GAA850 conf 31*.
`CCCCC1(Cc2cccc([N+](=O)[O-])c2)C(=O)N(c2ccccc2)N(c2ccccc2)C1=O` gave Myeloid diff MLP inactive, T cell modulator 212, NR2E3 ag-1 18, GAA850 FXN act 8.2*, NR2E3 ag-2 -5, GAA30 FXN cntr -1 and FXN GAA850 conf 7.
`Cc1cccc(C)c1NC(=O)C(c1ccccc1)n1c(=O)c(-c2ccco2)nc2ccccc21` (stereo not given) gave Myeloid diff MLP inactive.

High-throughput results as filed in PubChem.
